Assay outcomes as filed in PubChem.
TNF necrop inh: TNF-alpha cell death inhibition in Jurkat FADD-/- cells; activation (protection from cell death), % at 10 µM; 220,000 tested, 0.068% active; AID 463075; Jurkat FADD-/- TNF necroptosis rescue, ATP luminescence, 24 h; 0 = TNF only, 100 = no-TNF cells;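 active = activation, meaning protection from cell death, of at least 50% relative to plate controls; inactive = activation below 50%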;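 also: necroptosis triggered by 40 ng/mL TNF-alpha added together with compound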
Dynein transport: dynein cargo transport inhibition; z-score, hits read low; 220,000 tested, 0.47% active; 3617.4 mouse cells, GR-EGFP nuclear translocation imaging; test concentration mostly 20 µM; stimulated with dexamethasone, 1 µM; active compounds read low;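 active = plate z-score of nuclear minus cytoplasmic receptor signal below a set negative limit, without overly bright fluorescence or cell loss, cut at about -3.5 in these data, passing the limit was not always enough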;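 also: z-score of nuclear minus cytoplasmic ring GR-EGFP intensity difference per well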
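Buffer or medium: Induction medium lacking tetracycline, stripped serum | Also added: Dexamethasone agonist, 1.0 µM final, for 30 min | Timing: 48 h induction, 1 h compound, 30 min dex at 37 °C | Detection: Formaldehyde fixation, Hoechst nuclear stain, 10x automated fluorescence imaging | Measure: Nuclear versus cytoplasmic GR-EGFP signal, averaged per well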
HSV augment: HSV replication enhancement; HSV replication augmentation in cells, fold increase; maximum fold increase; 220,000 tested, 0.005% active; in the data active = maximum fold increase above about 1.5; inconclusive = no clear call, values can overlap the other calls; tested in PC3 cells
Furin inh: inhibitors of human furin; P09958; purified furin, fluorogenic substrate cleavage; inhibition, % at 20 µM or 30 µM; 220,000 tested, 0.061% active; AID 463115; in the data active = inhibition above about 25%
Target sequence (P09958 108-714 limits assumed): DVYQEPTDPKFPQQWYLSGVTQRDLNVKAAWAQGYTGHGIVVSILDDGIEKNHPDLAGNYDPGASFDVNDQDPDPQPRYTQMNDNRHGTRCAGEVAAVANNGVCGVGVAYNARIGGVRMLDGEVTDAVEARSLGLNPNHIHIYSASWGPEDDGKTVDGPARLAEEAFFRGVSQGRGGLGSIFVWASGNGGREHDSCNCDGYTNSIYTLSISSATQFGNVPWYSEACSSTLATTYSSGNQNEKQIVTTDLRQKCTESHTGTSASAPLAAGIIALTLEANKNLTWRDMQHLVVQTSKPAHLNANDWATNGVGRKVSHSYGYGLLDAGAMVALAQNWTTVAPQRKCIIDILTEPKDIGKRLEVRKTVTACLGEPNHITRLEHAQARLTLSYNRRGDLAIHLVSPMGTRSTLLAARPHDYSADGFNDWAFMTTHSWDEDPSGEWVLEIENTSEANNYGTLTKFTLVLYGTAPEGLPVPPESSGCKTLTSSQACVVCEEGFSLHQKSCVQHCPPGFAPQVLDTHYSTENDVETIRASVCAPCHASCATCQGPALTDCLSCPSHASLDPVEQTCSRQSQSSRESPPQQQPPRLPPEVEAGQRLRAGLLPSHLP
L929 necroptosis: L929 zVAD cell death inhibition; L929 zVAD necroptosis rescue, ATP luminescence, 24 h; with zVAD 60 µM; viability rescue, % at 10 µM; 220,000 tested, 0.38% active; AID 1377;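 active = activation, scaled between plate controls, above about 75%, limit read from the data; inactive = activation under that limit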
Autophagy mod: autophagy modulation, high-content screen; 190,000 tested, 0.98% active; MEF GFP-LC3 puncta imaging; test concentration mostly 10 µM; calls only at 10 µM (by protocol);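 active = percentage of spot-positive cells more than 3 SD above its plate mean, without a fluorescence outlier flag or 80% toxicity; inconclusive = no clear call, values can overlap the other calls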
Dynein confirm: dynein cargo transport inhibition, confirmation | shares compounds with Dynein transport | 1,000 tested, 69% active | calls only at 20 µM | AID 463116 | 3617.4 GR-EGFP nuclear translocation imaging, dexamethasone-induced;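 active = inhibition of receptor movement into the nucleus at or above a set limit in both runs, with normal cell brightness and cell count; inconclusive = limit reached in only one run, brightness and count normal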;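 also: dexamethasone at 1 µM final in well for 30 min; nuclear minus cytoplasmic GR-EGFP mean intensity difference in channel 2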
A number is an active result. Sampled rows, rich in hits. Any-hit rate of the full collection: about 1.8%.

Results for N#C/C(=C/c1ccc(N2CCCCC2)o1)C(=O)Nc1ccc2ccccc2c1 ?
TNF necrop inh: inactive; Dynein transport: -4; Furin inh: inactive; L929 necroptosis: inactive; Dynein confirm: active

How did COC(C(=O)NC1CC1)c1ccccc1 (stereo not given) do in these assays?
TNF necrop inh: inactive; Dynein transport: inactive; Furin inh: inactive; L929 necroptosis: inactive; Autophagy mod: inactive

What do the screens show for `O=[N+]([O-])c1ccc(-c2ccc(/C=N/Nc3nc(N4CCCCC4)nc(N4CCCCC4)n3)o2)cc1`?
TNF necrop inh: inactive; Dynein transport: inactive; Furin inh: inactive; L929 necroptosis: inactive; Autophagy mod: active; Dynein confirm: inactive

How did COC(=O)c1cn(NC(=O)c2cc([N+](=O)[O-])ccc2F)c(=O)c2ccccc12 do in these assays?
TNF necrop inh: inactive; Dynein transport: -3.9; HSV augment: inactive; Furin inh: inactive; L929 necroptosis: inactive; Autophagy mod: inactive; Dynein confirm: active

Results for COc1ccc(CSc2nnc3[nH]c(=O)cc(N)n23)cc1 ?
TNF necrop inh: inactive; Dynein transport: inactive; HSV augment: inactive; Furin inh: inactive; L929 necroptosis: inactive; Autophagy mod: inactive

Results for CCCCCn1c(=O)c2ccccc2n2c(CCl)nnc12 ?
TNF necrop inh: inactive; Dynein transport: -6.5; HSV augment: inactive; Furin inh: inactive; L929 necroptosis: inactive; Autophagy mod: inactive; Dynein confirm: active

What do the screens show for `COc1ccc(-c2cc(N)n(S(=O)(=O)c3c(F)c(F)c(F)c(F)c3F)n2)cc1OC`?
TNF necrop inh: inactive; Dynein transport: -5.1; HSV augment: inactive; Furin inh: inactive; L929 necroptosis: inactive; Autophagy mod: inactive; Dynein confirm: active

How did CC(C)(C)c1cc(C(=O)NCc2cc(F)cc3c2OCOC3)n(Cc2ccccc2)n1 do in these assays?
TNF necrop inh: inactive; Dynein transport: inactive; HSV augment: inactive; Furin inh: inactive; L929 necroptosis: inactive

What do the screens show for `COc1ccc(N2C(=O)CC(Sc3ncn[nH]3)C2=O)c(OC)c1` (stereo not given)?
TNF necrop inh: inactive; Dynein transport: -4; HSV augment: inactive; Furin inh: inactive; L929 necroptosis: inactive; Autophagy mod: inactive; Dynein confirm: active

How did CCOC(=O)CSC1=NC(=O)/C(=C\c2ccc(Cl)cc2)S1 do in these assays?
TNF necrop inh: inactive; Dynein transport: -4.1; HSV augment: inactive; Furin inh: inactive; L929 necroptosis: inactive; Autophagy mod: inactive; Dynein confirm: inactive

Results for COc1ccc2oc(=O)c(C(=O)Nc3ccccc3O)cc2c1 ?
TNF necrop inh: inactive; Dynein transport: inactive; HSV augment: inactive; Furin inh: inactive; L929 necroptosis: inactive

What do the screens show for `O=C(/C(=C/c1ccc(Cl)cc1)c1nc2ccccc2[nH]1)c1cccs1`?
TNF necrop inh: inactive; Dynein transport: -4.5; HSV augment: inactive; Furin inh: inactive; L929 necroptosis: inactive; Autophagy mod: active; Dynein confirm: active

What do the screens show for `CCCC(=O)Nc1ccc2oc(=O)ccc2c1`?
TNF necrop inh: inactive; Dynein transport: inactive; HSV augment: inactive; Furin inh: inactive; L929 necroptosis: inactive; Autophagy mod: inactive

Results for Cc1ccc(S(=O)(=O)Nc2ccnc3ccccc23)cc1 ?
TNF necrop inh: inactive; Dynein transport: inactive; HSV augment: inactive; Furin inh: inactive; L929 necroptosis: inactive; Autophagy mod: inactive

How did CC(C)(C)C1CCc2sc(-c3nnc(CCl)o3)cc2C1 (stereo not given) do in these assays?
TNF necrop inh: inactive; Dynein transport: -4.2; Furin inh: inactive; L929 necroptosis: inactive; Autophagy mod: inactive; Dynein confirm: active

Results for COc1cc(/C=C(/C(=O)c2cccs2)c2nc3ccccc3[nH]2)ccc1O ?
TNF necrop inh: inactive; Dynein transport: -4; HSV augment: inactive; Furin inh: inactive; L929 necroptosis: inactive; Autophagy mod: inactive; Dynein confirm: active

How did O=C(CCNC(=O)c1ccc(Cl)cc1)Nc1c(F)c(F)cc(F)c1F do in these assays?
TNF necrop inh: inactive; Dynein transport: inactive; HSV augment: inactive; Furin inh: inactive; Autophagy mod: inactive
